According to ChEMBL document CHEMBL4043264, “Design, synthesis, X-ray studies, and biological evaluation of novel macrocyclic HIV-1 protease inhibitors involving the P1'-P2' ligands” (Bioorg Med Chem Lett, 2017):

Key:
[1] = Inhibition of HIV-1 protease using fluorogenic substrate by fluorescence assay; parameters: species or system Human immunodeficiency virus 1
[2] = tested on: Human immunodeficiency virus 1; assay: Anti-viral activity against HIV-1 LAI infected in human MT2 cells assessed as reduction in p24 Gag protein production; format: functional, cell-based; conditions: Human immunodeficiency virus 1, M:B_Lai
[3] = Ratio of IC50 for darunavir-resistant HIV1 harboring protease L10I/I15V/K20R/L24I/V32I/M36I/M46L/L63P/V82A/L89M mutant infected in human MT4 cells to IC50 for wild type HIV1 NL4-3 infected in human MT4 cells; format: functional
[4] = tested on: Human immunodeficiency virus 1; assay: Antiviral activity against darunavir-resistant HIV1 harboring protease L10I/[…]K20R/L24I/V32I/M36I/M46L/L63P/V82A/L89M mutant infected in human MT4 cells assessed as reduction in p24 Gag protein production; format: functional, cell-based; conditions: Human immunodeficiency virus 1, MT4
Summary of the method: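 MT-4 cells (1×10^4) infected with 50 TCID₅₀ of wild-type HIV-1 NL4-3 or the DRV-resistant variant HIV-1 DRV^R P20 (protease L10I/I15V/K20R/L24I/V32I/M36I/M46L/L63P/V82A/L89M). Cells then cultured with various concentrations of each protease inhibitor. IC50 determined from p24 assay. Each assay run in triplicate. Values are means of three independent experiments, with fold-change relative to wild type.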

[5] = tested on: Human immunodeficiency virus 1; assay: Antiviral activity against wild type HIV-1 NL4-3 infected in human MT4 cells assessed as reduction in p24 Gag protein production; format: functional, cell-based; conditions: Human immunodeficiency virus 1, NL4-3, MT4
[6] = tested on: Human immunodeficiency virus 1; assay: Antiviral activity against HIV-1 harboring protease I50V mutant; format: functional
[7] = Inhibition of wild-type HIV-1 protease; parameters: species or system Human immunodeficiency virus 1

Row | SMILES | Ki [1] [nM] | IC50 [2] [nM] | other results
1 | COc1ccc2c(c1)COC/C=C/CCCCN(C[C@@H](O)[C@H](Cc1ccccc1)NC(=O)O[C@H]1CO[C@H]3OCC[C@H]31)S2(=O)=O | 0.015 | 46 | 
2 | COc1ccc2c(c1)OCCCCCN1C(=O)CC[C@@H]1CN(C[C@@H](O)[C@H](Cc1ccccc1)NC(=O)O[C@H]1CO[C@H]3OCC[C@H]31)S2(=O)=O | 0.46 | 122 | 
3 | COc1ccc2c(c1)OCCCCCCOCCN(C[C@@H](O)[C@H](Cc1ccccc1)NC(=O)O[C@H]1CO[C@H]3OCC[C@H]31)S2(=O)=O | 9.85 | > 1000 | 
4 | COc1ccc2c(c1)OCCCCCN1C(=O)CC[C@H]1CN(C[C@@H](O)[C@H](Cc1ccccc1)NC(=O)O[C@H]1CO[C@H]3OCC[C@H]31)S2(=O)=O | 27 | > 1000 | 
5 | COc1ccc2c(c1)OCC/C=C/CN1C(=O)CC[C@@H]1CN(C[C@@H](O)[C@H](Cc1ccccc1)NC(=O)O[C@H]1CO[C@H]3OCC[C@H]31)S2(=O)=O | 0.47 | 176 | 
6 | COc1ccc2c(c1)OCC/C=C\CN1C(=O)CC[C@@H]1CN(C[C@@H](O)[C@H](Cc1ccccc1)NC(=O)O[C@H]1CO[C@H]3OCC[C@H]31)S2(=O)=O | 13.2 | 22 | 
7 | Nc1ccc2c(c1)COCCCCCCCN(C[C@@H](O)[C@H](Cc1ccccc1)NC(=O)O[C@H]1CO[C@H]3OCC[C@H]31)S2(=O)=O | 0.014 | 2 | Ratio IC50 [3]: 13; IC50 [4]: 20 nM; IC50 [5]: 1.5 nM
8 | COc1ccc2c(c1)OCCCCCOCCN(C[C@@H](O)[C@H](Cc1ccccc1)NC(=O)O[C@H]1CO[C@H]3OCC[C@H]31)S2(=O)=O | 4.21 |  | 
9 | COc1ccc2c(c1)COC/C=C\CCCCCN(C[C@@H](O)[C@H](Cc1ccccc1)NC(=O)O[C@H]1CO[C@H]3OCC[C@H]31)S2(=O)=O | 0.64 |  | 
10 | COc1ccc2c(c1)COCCCCCCCCN(C[C@@H](O)[C@H](Cc1ccccc1)NC(=O)O[C@H]1CO[C@H]3OCC[C@H]31)S2(=O)=O | 0.062 | 31 | 
11 | COc1ccc2c(c1)OCCCCCCN(S(C)(=O)=O)CCN(C[C@@H](O)[C@H](Cc1ccccc1)NC(=O)O[C@H]1CO[C@H]3OCC[C@H]31)S2(=O)=O | 13.3 |  | 
12 | COc1ccc2c(c1)COC/C=C\CCCCN(C[C@@H](O)[C@H](Cc1ccccc1)NC(=O)O[C@H]1CO[C@H]3OCC[C@H]31)S2(=O)=O | 0.029 | 54 | 
13 | COc1ccc2c(c1)COCCCCCCCN(C[C@@H](O)[C@H](Cc1ccccc1)NC(=O)O[C@H]1CO[C@H]3OCC[C@H]31)S2(=O)=O | 0.062 | 5.3 | Ratio IC50 [3]: 67; IC50 [4]: 240 nM; IC50 [5]: 3.6 nM
14 | COc1ccc2c(c1)OCCCCCN(S(C)(=O)=O)CCN(C[C@@H](O)[C@H](Cc1ccccc1)NC(=O)O[C@H]1CO[C@H]3OCC[C@H]31)S2(=O)=O | 33.3 |  | 
15 | CC(C)CN(C[C@@H](O)[C@H](Cc1ccccc1)NC(=O)O[C@H]1CO[C@H]2OCC[C@H]21)S(=O)(=O)c1ccc(N)cc1 |  |  | IC50 [6]: 1.6 nM
16 | COc1ccc2c(c1)COC/C=C/CCCCCN(C[C@@H](O)[C@H](Cc1ccccc1)NC(=O)O[C@H]1CO[C@H]3OCC[C@H]31)S2(=O)=O | 0.55 |  | 
17 | COc1ccc(S(=O)(=O)N(CC(C)C)C[C@@H](O)[C@H](Cc2ccccc2)NC(=O)O[C@H]2CO[C@H]3OCC[C@H]32)cc1 |  |  | IC50 [6]: 1.2 nM; Ki [7]: 0.014 nM
